The subject of series [1] is TGEV. The experiment in a line: Anti-TGEV IC50 of cardenolides alone or combined with aldosterone or Db cAMP. It counts as cell-based, porcine transmissible gastroenteritis virus. The settings on record: Fig. 4D-c.
For series [2], the system named is TGEV. The experiment in a line: Effect of Na^+/K^+-ATPase activators on TGEV activity in ST cells. It counts as cell-based, porcine transmissible gastroenteritis virus. The settings on record: Fig. 4D-b.
A further series concerns Na^+/K^+-ATPase. Put plainly: Na^+/K^+-ATPase protein level in ST cells. It counts as cell-based, swine. The settings on record: Fig. 4D-a.
Series [3] is described as follows: Cytotoxicity assay in TGEV infected ST cells. It counts as cell-based, swine. The note with it: swine. The procedure, abridged: (§1)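 Cytotoxicity is measured in TGEV-infected ST cells in parallel with the immunofluorescence replication assay, with compound pretreatment for 1 h. CC50 is read at 6 h.p.i. Means ± S.D. come from 3–5 independent experiments, each in duplicate.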

In series [4] the test system is caspase-3 activation in TGEV infected ST cells. The experiment in a line: Western blot for TGEV induced caspase-3 activation in ST cells. The note with it: 1 μM, 18 h.p.i. It counts as cell-based, swine. The procedure, abridged:
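TGEV-infected swine testicular (ST) cells were treated with test compound at the indicated concentrations and harvested at 18 h post-infection. Lysates were analysed by western blot with antibodies against caspase-3 to detect its activation, plus TGEV N protein and β-actin as the loading control. A reference anti-TGEV compound served as the positive control.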
(Immunoblotting shows a protein as a band on a membrane.)

A further series has as its system TGEV N protein. The experiment in a line: Western analysis for TGEV N protein expression in infected ST cells. It counts as cell-based, porcine transmissible gastroenteritis virus. The procedure, abridged:
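Western blot for TGEV N protein in infected ST cells. In the titer-linked set, compound is added 1 h before TGEV (0.01 MOI), with 22 h incubation at 37 °C. Adherent cells are harvested for blotting while supernatants go to titration. Three or more independent experiments.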

Series [5] relates to TGEV. Put plainly: Cytopathic effect assay in TGEV infected ST cells. It counts as cell-based, porcine transmissible gastroenteritis virus. The note with it: 1 μM, TGEV 3.5 MOI, 18 h.p.i. The procedure, abridged:
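ST cells are pretreated with test compound for 1 h, then TGEV-infected at MOI 3.5, with mock-infected controls. At 18 h.p.i., cytopathic effect (rounding, enlargement, syncytia, detachment) is scored and viability is measured by MTS. Survival is compared with vehicle-treated infected cells by Student t-test. Three independent experiments.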

The test system of the next series is ST cells. Put plainly: Cytotoxicity assay in TGEV infected ST cells. The settings on record: read-out: ST CC50; cytotoxicity in TGEV infected ST cells at 6 h.p.i. It counts as cell-based, swine. The procedure, abridged: as §1

For `C[C@]12CCC(=O)C=C1CC[C@@H]1[C@@H]2[C@@H](O)C[C@]2(C=O)[C@@H](C(=O)CO)CC[C@@H]12` [Aldosterone, aldosterone], in the series on TGEV [1], the “effect on anti-TGEV activity of cardenolides” value was “able to antagonize”. Further, the “infectivity of TGEV” value with TGEV [2] is recorded as “increased the infectivity”. For the same molecule, the “Na^+/K^+-ATPase protein level in ST cells” value in the series with Na^+/K^+-ATPase was “moderately augmented”.
Turning to `CCCC(=O)Nc1ncnc2c1ncn2[C@@H]1O[C@@H]2COP(=O)([O-])O[C@H]2[C@H]1OC(=O)CCC.[Na+]` [Db cAMP, N6,2′-O-Dibutyryladenosine 3′,5′-cyclic monophosphate sodium salt], in the series with TGEV [1], the “effect on anti-TGEV activity of cardenolides” value is listed as “able to antagonize”. Also, in the series with TGEV [2], the “infectivity of TGEV” value is “increased the infectivity”. In addition, the “Na^+/K^+-ATPase protein level in ST cells” value in the series with Na^+/K^+-ATPase is listed as “moderately augmented”.
On to `C[C@]12CC[C@H](O)C[C@H]1CC[C@@H]1[C@@H]2CC[C@]2(C)[C@@H](C3=CC(=O)OC3)CC[C@]12O` [Digitoxigenin, digitoxigenin], for which the CC50 at 6 h post infection in series [3] was > 10 µM.
Consider `C[C@H]1O[C@@H](O[C@H]2[C@@H](O)C[C@H](O[C@H]3[C@@H](O)C[C@H](O[C@H]4CC[C@@]5(C)[C@H](CC[C@@H]6[C@@H]5CC[C@]5(C)[C@@H](C7=CC(=O)OC7)CC[C@]65O)C4)O[C@@H]3C)O[C@@H]2C)C[C@H](O)[C@@H]1O` [Digitoxin, digitoxin], for which, in series [3], the CC50 at 6 h post infection was > 10 µM. In addition, the “protection against caspase-3 activation” value in series [4] is “strong protection”.
Take `C[C@H]1O[C@@H](O[C@H]2[C@@H](O)C[C@H](O[C@H]3[C@@H](O)C[C@H](O[C@H]4CC[C@@]5(C)[C@H](CC[C@@H]6[C@@H]5C[C@@H](O)[C@]5(C)[C@@H](C7=CC(=O)OC7)CC[C@]65O)C4)O[C@@H]3C)O[C@@H]2C)C[C@H](O)[C@@H]1O` [Digoxin, digoxin]: the CC50 at 6 h post infection in series [3] is > 10 µM.
In the case of `CO[C@H]1C[C@H](O[C@H]2CC[C@@]3(C)[C@H](CC[C@@H]4[C@@H]3CC[C@]3(C)[C@@H](C5=CC(=O)OC5)[C@@H](OC(C)=O)C[C@]43O)C2)O[C@@H](C)[C@@H]1O` [Oleandrin, oleandrin], in series [3], the CC50 at 6 h post infection was > 10 µM. The “protection against caspase-3 activation” value in series [4] is “strong protection”. The “N protein expression in TGEV infected ST cells” value with TGEV N protein (TGEV 0.01 MOI, 22 h.p.i. (Fig. 3B)) is reported as “dose dependant manner”. Further, in the series with TGEV N protein (various doses (Fig. 1D)), the “N protein expression by western analyses in TGEV infected ST cells” value is “dose dependent manner of decreases”.
In the case of `C[C@@H]1O[C@@H](O[C@H]2C[C@@H](O)[C@]3(CO)[C@H]4[C@H](O)C[C@]5(C)[C@@H](C6=CC(=O)OC6)CC[C@]5(O)[C@@H]4CC[C@]3(O)C2)[C@H](O)[C@H](O)[C@H]1O` [Ouabain, ouabain], the CC50 at 6 h post infection in series [3] was > 10 µM. Besides, in series [4], the “protection against caspase-3 activation” value is “strong protection”.
In the case of `COc1cc2c3c(c4cc(OC)c(OC)cc4c2cc1OC)CN1CCC[C@@H]1C3` [Tylophorine], the CC50 at 6 h post infection in series [3] is > 10 µM. Besides, the “protection against cytopathic effect” value with TGEV [5] is recorded as “displayed protection”.
Take Reevesioside B: the CC50 in the series on ST cells is > 50 µM.
Same read-out and setting: in the case of Reevesioside C it was > 50 µM; in that of Reevesioside D, > 50 µM; in that of Reevesioside E, > 50 µM.
For Reevesioside F, in the series with ST cells, the cytotoxic concentration (CC50) was > 10 µM. The “protection against caspase-3 activation” value in series [4] is “strong protection”.
Consider Reevesioside H /epi-Reevesioside H, for which the CC50 in the series with ST cells is > 50 µM.
Still for that read-out and setting: in the case of Reevesioside I /epi-Reevesioside I it was > 50 µM.

The CC50 is the concentration at which the toxic effect on the cells reaches its halfway point.

Source of the values: publication PMC7103123 (Toxicology and Applied Pharmacology, 2017).
